Rows were chosen to be rich in hits. Some 9.6% of all compounds tested hit in one or more screens of this group.
Ba/F3 V617F tox – reduced viability of JAK2V617F-dependent Ba/F3 cells, primary screen, JAK2V617F inhibitor project, cell-based, Ba/F3 EpoR-JAK2V617F, luminescence | ATP luminescence | inhibition, % at 5.6 µM | actives 1.1% (n = 220,000) | AID 1446, 2008;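 active = inhibition above the campaign mean plus 3 SD over all tested compounds, cut at about 24% in these data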;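 also: cytokine-independent growth of Ba/F3 cells driven by EpoR plus mutant JAK2; 0% = DMSO-treated cells and 100% = JAK inhibitor I control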
BaF3 parental – parental Ba/F3 cell viability inhibition, counter-screen for JAK2V617F inhibitor project, murine pro-B, CellTiter-Glo luminescence; CellTiter-Glo ATP luminescence; inhibition, % at 5.6 µM; AID 1486, 2009; actives 1.1% (n = 220,000);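 active = inhibition above a per-campaign cutoff, the mean inhibition of all tested compounds plus 3 SD, cut at about 27% in these data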;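 also: 0% = DMSO wells and 100% = JAK Inhibitor I control wells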
Lmaj promast – Leishmania major promastigote growth inhibition, primary screen; Leishmania major promastigotes, resazurin fluorescence viability; inhibition, % at 10 µM; actives 9% (n = 200,000); AID 1063, 2008; in the data active = inhibition above about 50%;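 also: promastigotes grown with compound for 44 hours at 28 °C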
b-catenin transl – modulators of beta-catenin nuclear translocation, primary screen, imaging, HeLa cells, immunofluorescence, high-content; actives 0.3% (n = 190,000); nuclear translocation activity, % at 5 µM;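 active = nuclear translocation activity above 50% at 5 µM, with a well cell count of 50 or more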;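 also: per-cell ratio of nuclear to cytoplasmic median beta-catenin stain intensity; plate controls were DMSO negative control for no effect and GSK-3 inhibitor IX positive control for full effect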
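Test system: human HeLa cells, endogenous beta-catenin. Times: 24 h compound exposure, 37°C. Measured by: beta-catenin immunofluorescence imaging with DAPI.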
APP 5UTR inh – inhibitors of APP translation via 5'UTR reporter, primary screen, APP 5'UTR luciferase, SH-SY5Y cells; SH-SY5Y APP 5'UTR-luciferase reporter, luminescence; inhibition, % at 2 µM; actives 0.82% (n = 190,000);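 active = inhibition above a set limit, derived from the sample mean plus 3 SD, cut at about 45% in these data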
MT stabilizer – microtubule stabilizers in HeLa cells, primary screen, imaging, high-content imaging; HeLa tubulin immunostaining HCS, 24 h; share of cells brighter than vehicle mean+2SD; % tubulin-high responders, % at 10 µM; actives 0.83% (n = 200,000);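 active = plate Z-score above 3 for both tubulin-high and condensed-nucleus cell shares, with cell loss under 80%, at 10 µM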;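 also: anti alpha tubulin signal scored within the nucleus-defined area of each cell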
Starred values were filed as active, the others as inactive; . = not tested or not shown.

SMILES	Ba/F3 V617F tox	BaF3 parental	Lmaj promast	b-catenin transl	APP 5UTR inh	MT stabilizer
Cc1nn2c(C(F)(F)F)cc(-c3ccc(Cl)cc3)nc2c1C(=O)N1CCOCC1	-1	1	92*	1	-10	2
O=C(CSCc1ccc(Cl)cc1)Nc1ccc(S(=O)(=O)N2CCOCC2)cc1	-3	5	88*	-2	-10	4
c1ccc(CSc2nc3ccccc3[nH]2)cc1	1	2	.	-1	.	.
O=C(c1ccccc1)N1CCN(Cc2cccc(Oc3ccccc3)c2)CC1	-2	3	-4	0	10	2
CCC(C)(C)NC(=O)/C=C/c1cnc2ccccc2n1	-2	6	52*	.	-24	4
O=C(CCC1CCCC1)NCCCN1CCOCC1	-3	-1	67*	.	3	5
CCOc1ccc(N2C(=O)C(c3ccccc3)=C(c3nc4ccccc4s3)C2NC(C)=O)cc1 (centres undefined)	1	4	51*	.	-44	2
COc1nc(NCc2ccco2)nc(NC2CCCCC2)n1	-2	1	19	.	-10	4
Cc1ccc(NC(=O)c2ccc(NCCN)c([N+](=O)[O-])c2)cc1	-2	-4	89*	1	-33	2
CCCNc1nc(-c2ccccc2)c(C(=O)OCC)cc1C#N	59*	58*	21	20	82*	27*
Cc1ccc(C(=O)NC2CC3CCC(C2)N3Cc2ccco2)cc1 (centres undefined)	-1	1	57*	0	4	1
O=S(=O)(Nc1ccc(N2CCCCC2)cc1)c1ccc(F)c(F)c1	0	7	67*	.	2	1
O=c1[nH]c2c(cnn2-c2ccc(Cl)cc2)c(=O)n1-c1cccc(Cl)c1	-1	-5	.	1	.	.
O=C1c2cccc3cc([N+](=O)[O-])cc(c23)C(=O)N1CCN1CCCC1	99*	104*	.	5	.	.
COc1cccc(NC(=O)Nc2ccc3nsnc3c2)c1	0	8	99*	-2	.	2
CN(C(=O)COc1cc(=O)n(C)c2ccccc12)c1cccc(Cl)c1	-2	0	15	.	-4	3
CN(C)S(=O)(=O)c1cccc(C(=O)Nc2ccccc2[N+](=O)[O-])c1	-4	-4	4	3	3	5
COc1ccc(OC)c(S(=O)(=O)N2CCc3ccccc32)c1	-1	4	95*	.	3	2
O=C(O)c1cc([N+](=O)[O-])ccc1NCc1ccccc1	0	4	-2	-2	-4	2
COc1ccc(N(C(C)=O)S(=O)(=O)c2cccc3cccnc23)cc1	3	12	54*	2	-1	3
N#CC(c1ccc(F)cc1)c1ccc(C(=O)c2ccc(F)cc2)cc1 (centres undefined)	0	4	47	.	-16	2
COc1ccc(/C=N/NC(=O)c2cc(=O)[nH]c3ccccc23)cc1OC	3	39*	-7	1	1	3
c1ccc(CCn2nnnc2C(c2cccnc2)N2CCOCC2)cc1 (centres undefined)	-2	6	29	-2	8	2
Cc1ccc(N(C(=O)c2cnccn2)C(C(=O)NC2CCCCC2)c2ccc(O)cc2)cc1 (centres undefined)	2	5	-6	0	6	.
CCCCCCN(C(=O)CCCCCN1C(=O)NC(c2ccccc2)C(C(=O)OCc2ccccc2)=C1C)C(C(=O)NCCCC)c1ccc(OCC(=O)OC)c(C(=O)OC)c1 (centres undefined)	.	.	.	0	.	.
SMILES	Ba/F3 V617F tox	BaF3 parental	Lmaj promast	b-catenin transl	APP 5UTR inh	MT stabilizer
Cc1ccc(-c2cc3nc(-c4ccccc4)cc(N)n3n2)cc1	1	-1	4	1	-30	4
COCCCNC(=O)c1cccc(C(=O)NCCCOC)c1	-2	6	-3	-3	-2	4
Cc1ccc(N=Cc2sccc2C)cc1C	1	7	0	.	10	1
O=C1CCCc2c1sc1nc3n(c(=O)c21)CCCCC3	-2	5	2	-7	-11	3
Cc1ncc([N+](=O)[O-])n1Cc1cccc(F)c1	3	2	85*	1	-8	3
O=C(COC(=O)c1ccc(Cl)c([N+](=O)[O-])c1)Nc1ccccc1OC(F)F	0	9	58*	2	-3	2
CC(=O)N1CCN(CC(=O)Nc2ccccc2Sc2ccccc2)CC1	5	6	48	-5	16	3
O=C(c1ccc2c(c1)N(Cc1ccccc1)CCS2)N1CCCCC1	-2	4	13	-1	8	4
Cc1ccc2cc(CN(Cc3nnnn3C3CCCCC3)CC3CCCO3)c(=O)[nH]c2c1 (centres undefined)	0	7	94*	-1	5	5
CC(=O)N1CCN(C(=S)Nc2ccc(SC(F)F)cc2)CC1	-3	2	0	-5	-14	4
COc1ccc(-c2nnc(SCc3csc(N)n3)n2C)cc1	1	6	-10	0	10	4
Cc1ccc(S(=O)(=O)N/N=C\c2ccc([N+](=O)[O-])o2)cc1	-3	1	87*	0	5	3
O=C(Nc1nc(-c2ccccn2)cs1)c1ccc(S(=O)(=O)N2CCCCC2)cc1	55*	56*	.	1	.	.
COC(=O)N/N=C/c1ccc([N+](=O)[O-])s1	0	3	69*	.	22	4
CCCc1c(CC)c(=N)c2ccccc2n1C	71*	65*	53*	-1	-2	2
O=C(COC(=O)CCc1nc2ccccc2c(=O)[nH]1)Nc1ccc(Cl)cn1	0	-3	.	0	.	.
CCCc1nc(SCc2ccc(Cl)cc2Cl)n[nH]1	-5	0	4	.	-3	2
CCO[C@H]1OC(C(=O)NCc2ccccc2)=C[C@@H](c2cn(C(C)=O)c3ccccc23)[C@@H]1CCCO	2	-5	82*	-3	13	5
O=C(c1ccc(N2CCN(CCO)CC2)nc1)N1CCOCC1	-5	1	-6	2	7	1
Cc1c(N=Cc2ccco2)c(=O)n(-c2ccccc2)n1C	0	1	-3	-3	13	4
Cc1ccc(NC(=O)C(Cc2ccccc2)N2C(=O)C3C4CCC(C4)C3C2=O)cc1Cl (centres undefined)	-4	4	88*	1	2	3
O=C(/C=C/c1ccco1)Nc1cccc2cccnc12	-1	8	15	-4	-25	1
CC1=NN(C(=S)Nc2ccccc2)C(c2ccccc2)C1 (centres undefined)	0	6	15	.	-3	2
